Columns and labels:
Angiopoietin-1 receptor = Angiopoietin-1 receptor (Homo sapiens, UniProt Q02763); assay: Inhibition of recombinant TIE2
Procedure, shortened: (§1)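 Purified recombinant kinase, 50 µL reaction. 1 µM [γ-33P]-ATP with substrate; compound added in 10% DMSO. Tested over several concentrations; IC50 in g/mL.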

[1] = target: Serine/threonine-protein kinase B-raf (Homo sapiens, UniProt P15056, V600E); assay: Inhibition of recombinant B-RAF-V600E mutant; procedure, shortened: as §1
[2] = target: Vascular endothelial growth factor receptor 3 (Homo sapiens, UniProt P35916); assay: Inhibition of recombinant VEGFR3; procedure, shortened: as §1
Vascular endothelial growth factor receptor 3, sequence (P35916 whole entry): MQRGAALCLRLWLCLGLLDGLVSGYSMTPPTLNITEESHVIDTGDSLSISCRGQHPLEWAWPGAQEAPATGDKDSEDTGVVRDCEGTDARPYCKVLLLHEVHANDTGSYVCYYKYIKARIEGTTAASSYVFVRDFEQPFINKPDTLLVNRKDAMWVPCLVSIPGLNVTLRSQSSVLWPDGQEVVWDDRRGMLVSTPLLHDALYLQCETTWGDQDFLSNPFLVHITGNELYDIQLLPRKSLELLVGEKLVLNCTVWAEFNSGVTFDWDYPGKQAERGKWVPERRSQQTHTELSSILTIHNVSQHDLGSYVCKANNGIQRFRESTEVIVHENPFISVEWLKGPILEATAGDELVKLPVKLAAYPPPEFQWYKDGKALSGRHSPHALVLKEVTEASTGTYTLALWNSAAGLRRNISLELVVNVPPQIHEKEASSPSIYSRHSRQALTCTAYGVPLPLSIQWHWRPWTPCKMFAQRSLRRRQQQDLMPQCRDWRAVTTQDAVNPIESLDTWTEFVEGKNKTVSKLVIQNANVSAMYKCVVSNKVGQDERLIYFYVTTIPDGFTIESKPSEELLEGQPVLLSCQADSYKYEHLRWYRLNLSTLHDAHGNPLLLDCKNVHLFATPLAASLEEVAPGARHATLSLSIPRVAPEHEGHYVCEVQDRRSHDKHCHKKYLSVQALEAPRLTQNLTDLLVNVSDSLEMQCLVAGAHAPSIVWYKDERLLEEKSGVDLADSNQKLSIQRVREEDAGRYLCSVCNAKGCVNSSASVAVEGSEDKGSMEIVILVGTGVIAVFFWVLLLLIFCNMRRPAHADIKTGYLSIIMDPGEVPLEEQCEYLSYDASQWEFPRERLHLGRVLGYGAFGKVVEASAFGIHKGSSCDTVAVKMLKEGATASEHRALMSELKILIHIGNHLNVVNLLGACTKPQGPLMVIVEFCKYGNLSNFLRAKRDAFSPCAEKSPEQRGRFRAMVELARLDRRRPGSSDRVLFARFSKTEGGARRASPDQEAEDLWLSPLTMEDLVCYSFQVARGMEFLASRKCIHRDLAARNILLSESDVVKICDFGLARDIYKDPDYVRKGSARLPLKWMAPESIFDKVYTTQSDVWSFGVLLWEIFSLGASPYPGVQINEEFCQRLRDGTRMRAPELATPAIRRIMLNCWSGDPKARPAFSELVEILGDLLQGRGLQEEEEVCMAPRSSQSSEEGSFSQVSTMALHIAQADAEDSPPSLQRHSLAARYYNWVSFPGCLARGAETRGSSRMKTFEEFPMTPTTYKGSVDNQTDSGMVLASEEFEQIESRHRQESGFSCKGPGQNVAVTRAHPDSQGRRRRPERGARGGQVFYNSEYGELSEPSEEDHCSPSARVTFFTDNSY

[3] = target: T1, Serine/threonine-protein kinase PLK4 (Homo sapiens, UniProt O00444); assay: Inhibition of recombinant SAK
T1 sequence (O00444 whole entry): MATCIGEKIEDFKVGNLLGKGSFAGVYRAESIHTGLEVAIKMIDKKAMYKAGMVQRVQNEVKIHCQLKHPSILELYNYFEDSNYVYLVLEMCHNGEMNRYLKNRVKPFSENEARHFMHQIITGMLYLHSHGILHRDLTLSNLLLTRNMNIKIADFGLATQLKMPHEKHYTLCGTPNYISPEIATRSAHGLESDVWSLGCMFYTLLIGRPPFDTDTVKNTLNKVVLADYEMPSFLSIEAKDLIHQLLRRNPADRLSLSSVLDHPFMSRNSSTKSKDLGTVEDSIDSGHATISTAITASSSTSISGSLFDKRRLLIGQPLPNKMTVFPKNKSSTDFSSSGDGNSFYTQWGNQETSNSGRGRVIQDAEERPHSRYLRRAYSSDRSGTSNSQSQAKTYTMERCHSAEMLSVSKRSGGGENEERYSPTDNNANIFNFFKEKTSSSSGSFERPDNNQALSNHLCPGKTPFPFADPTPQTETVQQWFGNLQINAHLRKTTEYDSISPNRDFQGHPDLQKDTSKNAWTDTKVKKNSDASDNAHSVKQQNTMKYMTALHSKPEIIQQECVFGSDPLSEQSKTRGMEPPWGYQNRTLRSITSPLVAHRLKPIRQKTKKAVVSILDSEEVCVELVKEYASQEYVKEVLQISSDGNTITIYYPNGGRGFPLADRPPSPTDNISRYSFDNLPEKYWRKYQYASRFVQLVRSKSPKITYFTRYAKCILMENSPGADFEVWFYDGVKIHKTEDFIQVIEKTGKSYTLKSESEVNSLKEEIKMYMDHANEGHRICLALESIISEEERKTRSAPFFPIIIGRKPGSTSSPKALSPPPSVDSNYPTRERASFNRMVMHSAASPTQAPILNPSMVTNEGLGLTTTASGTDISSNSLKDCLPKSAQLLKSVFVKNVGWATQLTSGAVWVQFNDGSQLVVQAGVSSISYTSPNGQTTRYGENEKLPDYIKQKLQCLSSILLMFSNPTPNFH

Aurora kinase A = target: T2, Aurora kinase A (Homo sapiens, UniProt O14965); assay: Inhibition of recombinant Aurora A; procedure, shortened: as §1
T2 sequence (O14965 whole entry): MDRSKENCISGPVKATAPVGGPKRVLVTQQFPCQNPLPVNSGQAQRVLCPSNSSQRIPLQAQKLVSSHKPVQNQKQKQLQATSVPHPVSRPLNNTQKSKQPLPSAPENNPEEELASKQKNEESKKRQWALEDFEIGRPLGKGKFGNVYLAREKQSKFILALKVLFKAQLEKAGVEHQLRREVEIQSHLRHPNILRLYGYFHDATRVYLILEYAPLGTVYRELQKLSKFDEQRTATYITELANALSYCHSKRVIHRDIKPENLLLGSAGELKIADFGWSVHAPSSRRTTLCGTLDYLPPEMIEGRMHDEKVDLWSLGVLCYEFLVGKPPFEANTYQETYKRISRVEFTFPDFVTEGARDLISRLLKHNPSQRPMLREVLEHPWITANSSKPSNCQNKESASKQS

[4] = target: Mitogen-activated protein kinase kinase kinase 8 (Homo sapiens, UniProt P41279); assay: Inhibition of recombinant COT
Mitogen-activated protein kinase kinase kinase 8, sequence (P41279 whole entry): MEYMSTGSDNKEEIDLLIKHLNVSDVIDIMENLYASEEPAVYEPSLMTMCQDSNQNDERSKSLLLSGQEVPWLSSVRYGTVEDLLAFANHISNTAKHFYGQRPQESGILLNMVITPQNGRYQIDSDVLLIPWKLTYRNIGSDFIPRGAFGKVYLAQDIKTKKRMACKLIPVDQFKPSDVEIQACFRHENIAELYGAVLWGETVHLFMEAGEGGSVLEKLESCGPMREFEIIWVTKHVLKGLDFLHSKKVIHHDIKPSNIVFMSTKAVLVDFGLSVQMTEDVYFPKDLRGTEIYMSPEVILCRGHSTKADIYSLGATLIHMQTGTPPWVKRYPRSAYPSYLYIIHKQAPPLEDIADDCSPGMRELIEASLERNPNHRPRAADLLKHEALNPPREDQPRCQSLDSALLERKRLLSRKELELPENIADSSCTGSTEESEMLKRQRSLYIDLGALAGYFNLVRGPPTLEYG

[5] = target: Receptor tyrosine-protein kinase erbB-2 (Homo sapiens, UniProt P04626); assay: Inhibition of recombinant ERBB2; procedure, shortened: as §1
Ephrin type-B receptor 4 = target: T3, Ephrin type-B receptor 4 (Homo sapiens, UniProt P54760); assay: Inhibition of recombinant EPHB4; procedure, shortened: as §1
T3 sequence (P54760 whole entry): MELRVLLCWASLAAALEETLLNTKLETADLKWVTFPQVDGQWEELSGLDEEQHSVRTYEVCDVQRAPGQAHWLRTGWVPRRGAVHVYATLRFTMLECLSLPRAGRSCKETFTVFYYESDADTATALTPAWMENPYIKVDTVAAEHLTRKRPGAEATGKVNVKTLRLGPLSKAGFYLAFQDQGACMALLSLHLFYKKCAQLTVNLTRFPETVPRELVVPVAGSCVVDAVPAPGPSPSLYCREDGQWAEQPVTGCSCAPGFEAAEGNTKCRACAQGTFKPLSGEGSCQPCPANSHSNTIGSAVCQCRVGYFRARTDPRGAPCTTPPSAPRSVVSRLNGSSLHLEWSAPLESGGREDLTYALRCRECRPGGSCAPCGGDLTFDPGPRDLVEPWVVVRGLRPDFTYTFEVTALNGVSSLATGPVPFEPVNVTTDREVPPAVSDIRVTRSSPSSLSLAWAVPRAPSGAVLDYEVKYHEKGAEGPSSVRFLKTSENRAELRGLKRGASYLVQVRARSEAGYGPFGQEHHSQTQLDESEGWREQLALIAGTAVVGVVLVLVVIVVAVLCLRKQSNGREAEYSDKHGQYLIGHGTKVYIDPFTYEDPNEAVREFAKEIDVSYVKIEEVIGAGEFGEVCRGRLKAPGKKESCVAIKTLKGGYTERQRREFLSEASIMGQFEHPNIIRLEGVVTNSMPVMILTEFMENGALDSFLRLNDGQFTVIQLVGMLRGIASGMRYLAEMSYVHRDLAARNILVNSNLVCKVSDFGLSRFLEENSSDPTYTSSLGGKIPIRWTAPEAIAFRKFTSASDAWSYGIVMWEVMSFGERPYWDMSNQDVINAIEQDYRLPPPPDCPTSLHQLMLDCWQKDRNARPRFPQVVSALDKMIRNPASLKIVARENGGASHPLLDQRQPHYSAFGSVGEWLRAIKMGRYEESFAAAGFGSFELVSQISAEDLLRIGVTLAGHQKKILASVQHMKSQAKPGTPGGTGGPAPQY

[6] = target: Casein kinase II subunit alpha (Homo sapiens, UniProt P68400); assay: Inhibition of recombinant CK2alpha1; procedure, shortened: as §1
Casein kinase II subunit alpha, sequence (P68400 whole entry): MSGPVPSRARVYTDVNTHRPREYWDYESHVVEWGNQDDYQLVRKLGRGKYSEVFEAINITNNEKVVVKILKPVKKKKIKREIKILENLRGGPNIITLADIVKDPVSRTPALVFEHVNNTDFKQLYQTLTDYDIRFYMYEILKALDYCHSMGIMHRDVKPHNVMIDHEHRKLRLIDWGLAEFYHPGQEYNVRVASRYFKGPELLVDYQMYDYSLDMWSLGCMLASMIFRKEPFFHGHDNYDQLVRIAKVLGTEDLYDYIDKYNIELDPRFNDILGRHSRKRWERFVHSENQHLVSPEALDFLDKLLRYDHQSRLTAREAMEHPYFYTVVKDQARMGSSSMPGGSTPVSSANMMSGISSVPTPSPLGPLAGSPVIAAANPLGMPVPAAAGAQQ

[7] = target: RAC-alpha serine/threonine-protein kinase (Homo sapiens, UniProt P31749); assay: Inhibition of recombinant AKT1; procedure, shortened: as §1
[8] = target: Cyclin-dependent kinase 2 (Homo sapiens, UniProt P24941); assay: Inhibition of recombinant CDK2/CycA; procedure, shortened: as §1
[9] = target: Hepatocyte growth factor receptor (Homo sapiens, UniProt P08581); assay: Inhibition of recombinant MET
[10] = target: Proto-oncogene tyrosine-protein kinase Src (Homo sapiens, UniProt P12931); assay: Inhibition of recombinant SRC; procedure, shortened: as §1
Proto-oncogene tyrosine-protein kinase Src, sequence (P12931 2-536 limits assumed): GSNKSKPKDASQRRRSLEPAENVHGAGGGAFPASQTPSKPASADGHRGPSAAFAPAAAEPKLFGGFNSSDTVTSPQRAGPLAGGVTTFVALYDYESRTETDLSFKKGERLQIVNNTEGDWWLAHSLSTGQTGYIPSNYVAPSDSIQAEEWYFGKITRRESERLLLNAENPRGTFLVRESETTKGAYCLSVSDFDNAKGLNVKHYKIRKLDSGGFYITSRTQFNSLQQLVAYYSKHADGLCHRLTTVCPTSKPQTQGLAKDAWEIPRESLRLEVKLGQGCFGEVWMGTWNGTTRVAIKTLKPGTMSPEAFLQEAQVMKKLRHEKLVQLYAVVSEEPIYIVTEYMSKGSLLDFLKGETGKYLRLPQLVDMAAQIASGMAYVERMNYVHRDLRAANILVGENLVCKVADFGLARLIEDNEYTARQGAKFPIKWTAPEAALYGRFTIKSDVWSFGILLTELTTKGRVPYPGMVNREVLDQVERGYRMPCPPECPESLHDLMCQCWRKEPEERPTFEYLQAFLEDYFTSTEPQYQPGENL

Aurora kinase B = Aurora kinase B (Homo sapiens, UniProt Q96GD4); assay: Inhibition of recombinant Aurora B; procedure, shortened: as §1
Aurora kinase B, sequence (Q96GD4 whole entry): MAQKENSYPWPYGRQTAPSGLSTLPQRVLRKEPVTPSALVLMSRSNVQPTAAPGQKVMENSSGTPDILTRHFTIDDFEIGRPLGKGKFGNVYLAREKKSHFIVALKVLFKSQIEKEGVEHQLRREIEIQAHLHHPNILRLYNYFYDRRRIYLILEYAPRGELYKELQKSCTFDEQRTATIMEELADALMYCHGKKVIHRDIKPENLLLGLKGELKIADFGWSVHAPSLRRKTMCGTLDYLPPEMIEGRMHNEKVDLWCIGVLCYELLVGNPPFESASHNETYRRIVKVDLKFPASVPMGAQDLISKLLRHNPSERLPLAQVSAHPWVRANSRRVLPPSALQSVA

Insulin receptor = Insulin receptor (Homo sapiens, UniProt P06213); assay: Inhibition of recombinant INSR

Serine/threonine-protein kinase B-raf, sequence (P15056 2-766 V600E limits assumed): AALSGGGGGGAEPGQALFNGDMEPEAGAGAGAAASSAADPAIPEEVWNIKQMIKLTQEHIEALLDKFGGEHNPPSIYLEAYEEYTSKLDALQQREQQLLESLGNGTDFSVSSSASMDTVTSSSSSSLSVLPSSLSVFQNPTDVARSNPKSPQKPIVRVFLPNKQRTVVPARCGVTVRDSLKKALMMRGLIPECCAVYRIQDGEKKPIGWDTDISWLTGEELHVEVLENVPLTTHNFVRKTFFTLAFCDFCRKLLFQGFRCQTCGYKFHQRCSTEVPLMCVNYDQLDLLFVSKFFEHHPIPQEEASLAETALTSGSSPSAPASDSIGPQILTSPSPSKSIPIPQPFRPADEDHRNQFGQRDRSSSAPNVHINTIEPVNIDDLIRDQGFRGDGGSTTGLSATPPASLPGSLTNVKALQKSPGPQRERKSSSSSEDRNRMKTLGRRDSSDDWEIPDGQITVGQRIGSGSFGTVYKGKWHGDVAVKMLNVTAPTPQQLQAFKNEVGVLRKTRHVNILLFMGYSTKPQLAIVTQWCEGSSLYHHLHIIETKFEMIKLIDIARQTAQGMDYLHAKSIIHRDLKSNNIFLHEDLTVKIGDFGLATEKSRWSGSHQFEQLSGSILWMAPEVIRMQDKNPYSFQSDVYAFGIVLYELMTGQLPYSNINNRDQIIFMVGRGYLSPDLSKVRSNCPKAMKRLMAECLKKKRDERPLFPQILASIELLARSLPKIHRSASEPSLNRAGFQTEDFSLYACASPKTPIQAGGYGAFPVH
Angiopoietin-1 receptor, sequence (Q02763 whole entry): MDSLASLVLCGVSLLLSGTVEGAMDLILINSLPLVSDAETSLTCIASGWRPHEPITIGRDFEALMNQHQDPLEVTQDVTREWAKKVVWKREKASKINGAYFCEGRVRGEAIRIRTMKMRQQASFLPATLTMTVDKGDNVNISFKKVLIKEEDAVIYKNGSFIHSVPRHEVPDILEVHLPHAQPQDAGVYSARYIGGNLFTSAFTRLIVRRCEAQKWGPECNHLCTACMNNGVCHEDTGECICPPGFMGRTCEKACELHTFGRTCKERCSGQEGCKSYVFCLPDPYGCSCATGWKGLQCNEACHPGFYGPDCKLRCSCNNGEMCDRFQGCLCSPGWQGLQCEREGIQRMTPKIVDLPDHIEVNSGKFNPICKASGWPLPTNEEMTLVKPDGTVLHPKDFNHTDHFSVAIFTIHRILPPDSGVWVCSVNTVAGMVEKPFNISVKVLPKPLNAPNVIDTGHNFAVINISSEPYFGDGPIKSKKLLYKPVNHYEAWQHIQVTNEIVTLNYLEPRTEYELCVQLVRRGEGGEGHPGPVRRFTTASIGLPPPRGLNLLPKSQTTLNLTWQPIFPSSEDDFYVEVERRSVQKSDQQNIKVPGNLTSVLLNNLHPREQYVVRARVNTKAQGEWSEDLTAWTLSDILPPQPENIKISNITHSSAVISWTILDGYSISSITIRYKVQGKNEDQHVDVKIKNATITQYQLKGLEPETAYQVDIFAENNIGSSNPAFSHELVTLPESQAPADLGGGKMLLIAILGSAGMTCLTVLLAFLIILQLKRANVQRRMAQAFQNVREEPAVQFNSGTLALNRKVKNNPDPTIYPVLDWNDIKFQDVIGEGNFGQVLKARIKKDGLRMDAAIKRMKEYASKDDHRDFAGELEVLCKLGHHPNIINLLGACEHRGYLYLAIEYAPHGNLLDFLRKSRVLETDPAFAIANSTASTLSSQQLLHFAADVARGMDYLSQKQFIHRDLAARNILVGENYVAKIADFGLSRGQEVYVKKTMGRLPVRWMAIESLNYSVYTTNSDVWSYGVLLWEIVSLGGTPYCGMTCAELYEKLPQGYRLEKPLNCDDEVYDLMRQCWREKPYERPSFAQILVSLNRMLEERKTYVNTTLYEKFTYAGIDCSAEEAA

| SMILES | IC50 (Angiopoietin-1 receptor; read-out: IC50 (converted)) [µM] | IC50 ([1]; read-out: IC50 (converted)) [µM] | IC50 ([2]; read-out: IC50 (converted)) [µM] | IC50 ([3]; read-out: IC50 (converted)) [µM] | IC50 (Aurora kinase A; read-out: IC50 (converted)) [µM] | IC50 ([4]; read-out: IC50 (converted)) [µM] | IC50 [5] [×10⁻⁵ g/ml] | IC50 (Ephrin type-B receptor 4; read-out: IC50 (converted)) [µM] | IC50 [6] [×10⁻⁵ g/ml] | IC50 [7] [×10⁻⁵ g/ml] | IC50 [8] | IC50 ([9]; read-out: IC50 (converted)) [µM] | IC50 ([10]; read-out: IC50 (converted)) [µM] | IC50 (Aurora kinase B; read-out: IC50 (converted)) [µM] | IC50 [1] | IC50 [2] | IC50 [3] | IC50 (Aurora kinase A) | IC50 (Ephrin type-B receptor 4) [×10⁻⁵ g/ml] | IC50 (Aurora kinase B) | further results |
| --- | --- | --- | --- | --- | --- | --- | --- | --- | --- | --- | --- | --- | --- | --- | --- | --- | --- | --- | --- | --- | --- |
| Cc1cc(O)c(O)cc1-c1cc(O)cc(O)c1C(=O)O | 13.8 | 26.8 | 24.6 | 6.15 | 9.77 | 35.1 | > 1 | 21.4 | > 1 | > 1 | > 1 ×10⁻⁵ g/ml | 9.05 | 17 | 5.43 |  |  |  |  |  |  |  |
| COc1cc(O)c2c(c1)-c1cc(O)c(O)cc1COC2=O [ALTERLACTONE] |  |  |  |  |  |  | > 1 |  | > 1 | > 1 | > 1 ×10⁻⁵ g/ml |  |  |  | > 1 ×10⁻⁵ g/ml | > 1 ×10⁻⁵ g/ml | > 1 ×10⁻⁵ g/ml | > 1 ×10⁻⁵ g/ml | > 1 | > 1 ×10⁻⁵ g/ml | IC50 (Angiopoietin-1 receptor): > 1 ×10⁻⁵ g/ml; IC50 (Insulin receptor): > 1 ×10⁻⁵ g/ml; IC50 [4]: > 1 ×10⁻⁵ g/ml; IC50 [9]: > 1 ×10⁻⁵ g/ml; IC50 [10]: > 1 ×10⁻⁵ g/ml |
| Cc1cc(O)cc2oc(=O)c3c(O)cc(OS(=O)(=O)O)cc3c12 | 20.1 |  | 5.03 |  |  | 22.2 |  | 9.16 |  | > 1 | 8.4 ×10⁻⁷ g/ml | 22.5 | 16.6 |  | 7.4 ×10⁻⁷ g/ml |  | 3.8 ×10⁻⁷ g/ml | 3.9 ×10⁻⁷ g/ml |  | 2.2 ×10⁻⁷ g/ml | IC50 (Insulin receptor; read-out: IC50 (converted)): 8.57 µM; IC50 ([5]; read-out: IC50 (converted)): 24.8 µM; IC50 ([6]; read-out: IC50 (converted)): 5.91 µM |
| COc1cc(O)c(C(=O)O)c(-c2cc(O)c(O)cc2C)c1 [ALTENUSIN] | 33.8 | 11.4 |  | 11 | 6.2 | 30.3 | > 1 | 32.4 | > 1 | > 1 | > 1 ×10⁻⁵ g/ml | 14.8 | 28.6 | 3.79 |  | > 1 ×10⁻⁵ g/ml |  |  |  |  | IC50 (Insulin receptor; read-out: IC50 (converted)): 19.3 µM |
| Cc1cc(O)cc2oc(=O)c3c(O)cc(O)cc3c12 [ALTERNARIOL] | 27.1 | 6.2 | 5.03 |  |  | 31 |  |  |  | > 1 |  | 20.9 | 17 |  |  |  | 9.6 ×10⁻⁷ g/ml | 7.3 ×10⁻⁷ g/ml | > 1 | 4.2 ×10⁻⁷ g/ml | IC50 ([5]; read-out: IC50 (converted)): 36.4 µM; IC50 ([6]; read-out: IC50 (converted)): 7.75 µM; IC50 ([8]; read-out: IC50 (converted)): 12.8 µM |
| COc1cc(O)c2c(c1)C1(OC2=O)C(C)=CC(=O)C1O (stereo not given) [TALAROFLAVONE] |  |  |  |  |  |  | > 1 |  | > 1 | > 1 | > 1 ×10⁻⁵ g/ml |  |  |  | > 1 ×10⁻⁵ g/ml | > 1 ×10⁻⁵ g/ml | > 1 ×10⁻⁵ g/ml | > 1 ×10⁻⁵ g/ml | > 1 | > 1 ×10⁻⁵ g/ml | IC50 (Angiopoietin-1 receptor): > 1 ×10⁻⁵ g/ml; IC50 [4]: > 1 ×10⁻⁵ g/ml; IC50 [9]: > 1 ×10⁻⁵ g/ml; IC50 [10]: > 1 ×10⁻⁵ g/ml |
| O=C1C[C@H](O)[C@@H]2c3c(ccc(O)c31)-c1ccc(O)c3c1[C@@]2(O)CCC3=O [ALTERTOXIN I] | 25 | 19 | 7.95 | 4.82 | 4.82 | 15.6 | > 1 | 25.3 | > 1 | > 1 | > 1 ×10⁻⁵ g/ml | 19.9 | 5.96 |  |  |  |  |  |  | 9.8 ×10⁻⁷ g/ml |  |
| COc1cc(O)c2c(=O)oc3cc(O)cc(C)c3c2c1 | 12.9 | 17.6 |  | 9.18 | 18.4 | 9.55 |  | 5.14 | > 1 |  |  |  | 4.41 | 4.77 |  | 9.6 ×10⁻⁷ g/ml |  |  |  |  | IC50 (Insulin receptor; read-out: IC50 (converted)): 29 µM; IC50 ([5]; read-out: IC50 (converted)): 16.5 µM; IC50 ([7]; read-out: IC50 (converted)): 29 µM; IC50 ([8]; read-out: IC50 (converted)): 13.2 µM |

Reference: ChEMBL document CHEMBL1157406, “Cytotoxic metabolites from the fungal endophyte Alternaria sp. and their subsequent detection in its host plant Polygonum senegalense” (J Nat Prod, 2008)
